Active and inactive are the calls of the source. No cut-off for these calls is given here.
What was measured:
[1] = system: Leishmania braziliensis; assay: Antileishmanial activity against Leishmania braziliensis MHOM/BR/75/M2904 promastigotes after 72 hrs; format: functional, organism-based; details: MHOM/BR/75/M2904, 72 h
In short: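 Exponential-phase promastigotes at 10×10^6/ml in Schneider's medium with 5% FBS were incubated 72 h at 28 °C with compound dilutions from 100 to 1.6. Amphotericin B (31.25–1000 nM) was the positive control and 1% DMSO the negative control. Live parasites were counted in a Neubauer chamber. IC50 came from linear regression, mean ± standard error of three independent triplicate experiments.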

[2] = system: Trypanosoma cruzi; assay: Antitrypanosomal activity against Trypanosoma cruzi epimastigotes at 500 uM after 72 hrs
[3] = system: Trypanosoma cruzi; assay: Antitrypanosomal activity against Trypanosoma cruzi Y epimastigotes at 500 uM after 72 hrs; format: functional, organism-based
[4] = system: Leishmania braziliensis; assay: Antileishmanial activity against Leishmania braziliensis MHOM/BR/75/M2904 amastigotes assessed as reduction in intracellular amastigote after 48 hrs; format: functional, organism-based
In short: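 L. braziliensis axenic amastigotes were made by differentiating stationary-phase promastigotes in Schneider medium with 20% FBS, pH 6.3, at 34 °C for 72 h. J774.A1 cells were infected at 10:1 parasite:cell overnight at 34 °C in RPMI with 20% FBS. Cells were exposed to 1–100 compound for 48 h at 34 °C/5% CO2, Giemsa-stained, and 200 cells counted. Percent inhibition above 25% counted as significant.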

Row | SMILES | IC50 [1] [µM] | Activity [2] | Activity [3] | Activity [4]
1 | COc1ccc(/C=C/C(=O)c2ccccc2)cc1S(=O)(=O)N1CCOCC1 | 5.9 | inactive | inactive | –
2 | COc1ccc(/C=C/C(=O)c2ccccc2)cc1S(=O)(=O)Nc1ccc(Cl)c(Cl)c1 | 8.1 | inactive | inactive | –
3 | COc1ccc(/C=C/C(=O)c2ccccc2)cc1 [4-METHOXY CHALCONE] | 16.6 | – | – | –
4 | COc1ccc(/C=C/C(=O)c2ccccc2)cc1S(=O)(=O)Nc1ccccc1 | 69 | inactive | inactive | –
5 | COc1ccc(/C=C/C(=O)c2ccccc2)cc1S(=O)(=O)N1CCCC1 | 13 | inactive | inactive | –
6 | COc1ccc(/C=C/C(=O)c2ccccc2)cc1S(=O)(=O)N(C)C | 8.6 | inactive | inactive | –
7 | N=C(N)c1ccc(OCCCCCOc2ccc(C(=N)N)cc2)cc1 | 19.6 | – | – | –
8 | COc1ccc(/C=C/C(=O)c2ccccc2)cc1S(=O)(=O)Nc1ccc(Cl)cc1 | 4.6 | inactive | inactive | –
9 | COc1ccc(NS(=O)(=O)c2cc(/C=C/C(=O)c3ccccc3)ccc2OC)cc1 | 7.5 | inactive | inactive | –
10 | C[C@@H]1[C@H](O)[C@@H](C)/C=C/C=C/C=C/C=C/C=C/C=C/C=C/[C@H](O[C@@H]2O[C@H](C)[C@@H](O)[C@H](N)[C@@H]2O)C[C@@H]2O[C@](O)(C[C@@H](O)C[C@@H](O)[C@H](O)CC[C@@H](O)C[C@@H](O)CC(=O)O[C@H]1C)C[C@H](O)[C@H]2C(=O)O [AMPHOTERICIN B] | 0.3 | – | – | –
11 | CCN(CC)S(=O)(=O)c1cc(/C=C/C(=O)c2ccccc2)ccc1OC | 5.6 | inactive | inactive | –
12 | COc1ccc(/C=C/C(=O)c2ccccc2)cc1S(=O)(=O)NCc1ccccc1 | 3.5 | inactive | inactive | Active
